The source made the active and inactive calls. No cut-off for these calls is given here.
Tests used:
[1] = system: HepG2; assay: Induction of cell death in human HepG2 cells at 3 uM after 12 hrs in presence of Nec-1 by MTT assay; assay type: functional, cell-based
Outline: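 HepG2 cells pretreated with Nec-1 (30 μM) for 2 h, then given 3 μM. Viability measured by MTT with absorbance read at 570 nm.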

[2] = system: HepG2; assay: Induction of apoptosis in human HepG2 cells assessed as late apoptotic cells at 4 uM after 24 hrs by annexin V/propidium iodide staining based flow cytometric analysis (reference value: 3.22%); assay type: functional
[3] = system: HepG2; assay: Induction of apoptosis in human HepG2 cells assessed as early apoptotic cells at 1 uM after 24 hrs by annexin V/propidium iodide staining based flow cytometric analysis (reference value: 1.29%); assay type: functional
[4] = system: HepG2; assay: Induction of cell death in human HepG2 cells assessed as reduction in cell viability after 24 hrs in presence of z-VAD-fmk by MTT assay; assay type: functional, cell-based
Outline: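 HepG2 cells pretreated with 20 μM z-VAD-fmk for 2 h, then exposed to a range of doses. Viability measured by MTT: 4 h at 37 °C, formazan in DMSO, absorbance at 570 nm.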

[5] = system: HepG2; assay: Antitumour activity against human HepG2 cells xenografted in AB zebrafish assessed as inhibition of cell growth at 0.8 to 2.4 uM after 48 hrs by cell tracker CM-Dil based laser confocal microscopic method; assay type: functional; details: dose 0.8-2.4 µM
Outline: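 Wild-type AB zebrafish embryos raised at 28 °C in embryo medium (5.0 mM NaCl, 0.17 mM KCl, 0.4 mM CaCl2, 0.16 mM MgSO4). HepG2 cells labelled with CM-DiI, microinjected into 2-day-old larvae. At 4 h post-injection, larvae with the same injection spot were grouped (about 15–20 per group, three wells each). Exposed to 0.8, 1.6 or 2.4 μM in the water for 48 h; doxorubicin 1.0 μM as reference. Tumour fluorescence intensity measured by confocal microscopy.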

[6] = system: HepG2; assay: Induction of apoptosis in human HepG2 cells assessed as increase in cleaved-caspase 8 protein expression at 1 to 4 uM after 24 hrs by Western blot analysis; assay type: functional, cell-based; details: dose 1-4 µM
Outline: (§1)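 HepG2 cells lysed in RIPA on ice for 20 min; protein measured by BCA. Lysates run on 10% SDS-PAGE and transferred to PVDF. Membranes blocked in 5% nonfat milk/TBST for 2 h, incubated with primary antibodies overnight at 4 °C, then HRP secondary antibody; bands detected by ECL.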

[7] = system: HepG2; assay: Induction of apoptosis in human HepG2 cells assessed as necrotic cells at 2 uM after 24 hrs by annexin V/propidium iodide staining based flow cytometric analysis (reference value: 0.11%); assay type: functional
[8] = system: HepG2; assay: Induction of apoptosis in human HepG2 cells assessed as viable cells at 2 uM after 24 hrs by annexin V/propidium iodide staining based flow cytometric analysis (reference value: 95.3%); assay type: functional; details: read-out: Activity
[9] = system: HepG2; assay: Induction of autophagy in human HepG2 cells assessed as effect on P62 protein expression at 3 uM after 24 hrs by Western blot analysis; assay type: functional, cell-based; outline: as §1
[10] = system: HepG2; assay: Induction of cell death in human HepG2 cells at 3 uM after 24 hrs in presence of 3-MA by MTT assay; assay type: functional, cell-based
Outline: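 HepG2 cells given 3 μM for 24 h together with CQ (10 μM) or 3-MA (1 mM). Viability measured by MTT with absorbance read at 570 nm.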

[11] = Selectivity ratio of IC50 for antiproliferative activity against human L02 cells to IC50 for antiproliferative activity human HepG2 cells; assay type: toxicity, cell-based; details: L02 cells and HepG2 cells, read-out: Ratio IC50
Outline: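 MTT assay after 48 h drug exposure. Cells seeded overnight, MTT (5 mg/mL stock) added for 4 h at 37 °C, formazan dissolved in DMSO, absorbance read at 570 nm. IC50 taken from viability, repeated in triplicate, and the IC50 ratio calculated.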

[12] = system: PANC-1; assay: Antiproliferative activity against human PANC1 cells assessed as reduction in cell viability after 48 hrs by MTT assay; assay type: functional, cell-based; details: PANC-1, 48 h
Outline: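 Cell lines grown at 37 °C in 5% CO2: A2780, A549, HL7702 and PC3 in RPMI 1640; HT29 in McCoy's 5A; HepG2 and PANC-1 in DMEM; all media with 10% FBS and penicillin/streptomycin. Cells seeded and left overnight, then exposed to compound for 48 h. MTT (5 mg/mL solution) added for 4 h at 37 °C, formazan dissolved in DMSO, absorbance read at 570 nm. IC50 taken from viability; run in triplicate.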

[13] = system: PANC-1; assay: Induction of morphological changes in human PANC-1 cells assessed as accumulation of cytoplasmic vacuoles at 4 uM after 24 hrs by optical microscopic method; assay type: functional, cell-based
Outline: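 Cells grown at 37 °C, 5% CO2 in media with 10% FBS and penicillin/streptomycin, then treated with compound. Cytoplasmic vacuoles judged by optical microscopy. Time course at 4 μM, or 10 h exposure across increasing concentrations.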

[14] = system: HepG2; assay: Induction of apoptosis in human HepG2 cells assessed as increase in cleaved-PARP protein expression at 1 to 4 uM after 24 hrs by Western blot analysis; assay type: functional, cell-based; details: dose 1-4 µM; outline: as §1
[15] = Ratio of HN drug uptake to test compound drug uptake in human HepG2 cells mitochondria at 5 uM after 12 hrs by HPLC analysis; assay type: ADME; details: hepg2, 12 h
Outline: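 HepG2 cells treated with 5 μM compound or honokiol for 12 h. Mitochondria isolated with a kit by centrifugation at 600g then 11000g, 4 °C, 10 min each. Whole-cell and mitochondrial drug measured by HPLC on a C18 column, methanol-0.1% acetic acid (80:20), at 265 nm (derivative) and 210 nm (honokiol). Run thrice.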

With C=CCc1ccc(O)c(-c2ccc(OCCCCCc3c4[n+](cc5c(OC)c(OC)ccc35)CCc3cc5c(cc3-4)OCO5)c(CC=C)c2)c1.[I-] the Activity [1] was “Active”, the Activity [2] was 17.6% and the Activity [3] was 3.27%. The Activity [4] was “Active”, the “growth inhibition (GI)” value [5] was “Active” and the Activity [6] was “Active”. For the same compound, the Activity [7] was 0.13%, the viability at 2 µM [8] was 93.3% and the Activity [9] was “inactive”. The Activity [10] was “Active”, the selectivity ratio [11] was 2.8 and the IC50 [12] was 3.34 µM. The Activity [13] was “Active”, the Activity [14] was “Active” and the Ratio [15] was 3.7.
